From PubChem
GC-A act = GC-A stimulated cGMP production enhancers – HEK293 GC-A cells, cGMP TR-FRET, EC30 ANP, primary screen; 0% at EC30 ANP, 100% saturating ANP; hit rate 0.14% among 370,000; activation, % at 10 µM; Atrial natriuretic peptide receptor 1 (Homo sapiens), P16066; AID 1671463, 2021; in the data active = activation above about 40%
FN deposit inh = inhibitors of fibronectin matrix deposition, primary screen, AH1F cells, Alexa488-fibronectin fluorescence, plate reader; AH1F fibroblasts, overnight; inhibition, % at 12.6 µM; hit rate 0.086% among 350,000;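 active = mean inhibition across replicates of 30% or more, regardless of how many single replicates reach that level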
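Material: AH1F fibroblast monolayer depositing Alexa488-labelled fibronectin into matrix | Input: 10000 AH1F cells/well | Medium: DMEM plus 2% serum, read in PBS | Reagent: Alexa488-fibronectin, 24 nM final in well | Compound dosing: One dose per compound, pinned | Schedule: 1 h adhesion, overnight exposure | Measured by: Fluorescence at 485 nm excitation, 525 nm emission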
CASP6 VEID inh = human caspase-6 inhibitors, primary screen, biochemical, VEID-R110 fluorescence, single point, set 2; P55212; purified caspase-6, Z-VEID-R110 cleavage fluorescence; inhibition, % at 12.5 µM; hit rate 0.53% among 350,000; AID 686996, 2013;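 active = mean inhibition across replicates at least about 35%, with every replicate also reaching that limit, limit read from the data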
NSD2 inh = NSD2 histone methyltransferase inhibitors, primary screen, biochemical, AlphaScreen, single concentration, set 2. Histone-lysine N-methyltransferase NSD2 (Homo sapiens), O96028. NSD2 peptide methylation, 120 min. inhibition, % at 12.5 µM. hit rate 0.54% among 310,000. AID 743445, 2014; in the data active = inhibition above about 50%
Target sequence (O96028 whole entry, looked up): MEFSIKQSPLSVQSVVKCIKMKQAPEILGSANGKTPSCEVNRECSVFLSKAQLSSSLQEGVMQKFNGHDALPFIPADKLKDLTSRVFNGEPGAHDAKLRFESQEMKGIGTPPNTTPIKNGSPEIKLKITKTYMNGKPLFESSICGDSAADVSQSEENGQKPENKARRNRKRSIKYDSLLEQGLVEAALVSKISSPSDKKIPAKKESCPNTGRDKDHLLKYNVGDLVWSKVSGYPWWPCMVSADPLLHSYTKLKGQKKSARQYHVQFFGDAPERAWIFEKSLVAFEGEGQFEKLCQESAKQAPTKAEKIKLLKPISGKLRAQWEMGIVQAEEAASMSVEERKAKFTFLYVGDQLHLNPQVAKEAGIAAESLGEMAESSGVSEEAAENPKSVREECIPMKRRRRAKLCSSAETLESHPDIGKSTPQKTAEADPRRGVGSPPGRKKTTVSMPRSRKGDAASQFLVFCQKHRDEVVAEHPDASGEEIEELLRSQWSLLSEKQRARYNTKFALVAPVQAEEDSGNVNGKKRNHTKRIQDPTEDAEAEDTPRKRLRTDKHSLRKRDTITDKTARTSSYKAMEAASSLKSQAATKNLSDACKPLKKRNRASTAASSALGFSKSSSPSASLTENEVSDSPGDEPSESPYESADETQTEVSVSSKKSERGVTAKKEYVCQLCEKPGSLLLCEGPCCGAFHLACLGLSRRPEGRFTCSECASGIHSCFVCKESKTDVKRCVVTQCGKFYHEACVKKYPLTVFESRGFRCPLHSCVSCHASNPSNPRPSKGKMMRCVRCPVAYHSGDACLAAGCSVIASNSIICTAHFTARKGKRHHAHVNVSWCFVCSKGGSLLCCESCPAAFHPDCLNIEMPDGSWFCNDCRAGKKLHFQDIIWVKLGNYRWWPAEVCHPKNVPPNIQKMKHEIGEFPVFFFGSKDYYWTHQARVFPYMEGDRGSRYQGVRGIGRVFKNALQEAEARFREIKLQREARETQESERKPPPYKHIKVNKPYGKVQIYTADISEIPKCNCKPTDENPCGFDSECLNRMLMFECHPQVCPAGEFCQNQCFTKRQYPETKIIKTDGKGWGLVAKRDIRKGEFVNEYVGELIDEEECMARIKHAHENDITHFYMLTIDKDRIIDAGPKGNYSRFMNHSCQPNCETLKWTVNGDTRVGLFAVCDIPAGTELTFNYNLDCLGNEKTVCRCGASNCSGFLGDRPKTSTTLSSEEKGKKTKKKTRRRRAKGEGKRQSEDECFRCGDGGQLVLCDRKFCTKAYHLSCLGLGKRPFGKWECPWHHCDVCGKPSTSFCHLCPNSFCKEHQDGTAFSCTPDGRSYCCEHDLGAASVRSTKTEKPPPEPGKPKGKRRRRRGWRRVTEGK
CaV13 FRET inh = Primary screen for inhibitors of IQ motif and Ca2+-dependent inactivation inhibitor domain binding in CACNA1D, Förster resonance energy transfer in living cells, …; hit rate 0.098% among 340,000; HEK cells, CFP/YFP FRET ICDI-IQ, plate reader, 10 min; percent FRET-ratio fall versus neutral wells; inhibition, % at 12.3 µM;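 active = mean replicate inhibition of at least 30% and at least 1% of replicates passing that level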
GC-B act = human GC-B receptor activators, primary screen, HEK293 GC-B cells, cGMP TR-FRET, EC30 CNP; Atrial natriuretic peptide receptor 2 (Homo sapiens), P20594; 0% at EC30 CNP, 100% saturating CNP; activation, % at 10 µM; hit rate 0.11% among 370,000; AID 1920062, 2024;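 active = activation at 10 µM reaching about 35% in either raw or pattern-adjusted values, limit read from the data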
CASP1 counter = human caspase-1 inhibitors, dose response, selectivity assay for caspase-6 inhibitor project, biochemical, Z-YVAD-R110 fluorescence, cherry-pick, set 2. purified caspase-1, Z-YVAD-R110 cleavage fluorescence. activity change, negative = inhibition, % at 35 µM. 100 tested, under 10 active. shares compounds with CASP6 VEID inh. AID 743289, 2014;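 active = compounds lowering fluorescence whose fitted half-maximal concentration is no more than twice their top tested dose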
AlphaScreen art = AlphaScreen signal interference with preloaded methylated product, dose response, artefact control for NSD2 inhibitor project, biochemical, cherry-picked samples; AC35, µM (top dose mostly 10 µM); shares compounds with NSD2 inh; hit rate 9.4% among 1,500; AlphaScreen artifact counterscreen, preloaded methylated H4 peptide; call rule not given here
Each line names hits and unclear results; the compound was inactive in the other large screens (follow-up assays come after a bar, where shown). This is a sample that favours compounds with a hit; in the whole collection about 0.99% have one here.

O=C(Nc1ccc2nc3n(c(=O)c2c1)CCCCC3)c1cc([N+](=O)[O-])ccc1F	none (no result: NSD2 inh)
C[C@H]1CN([C@@H](C)CO)C(=O)c2cc(NS(=O)(=O)c3ccc(Cl)cc3)ccc2O[C@@H]1CN(C)Cc1ccc2c(c1)OCO2	none (no result: GC-A act, NSD2 inh, CaV13 FRET inh, GC-B act)
O=P(c1ccccc1)(c1ccccc1)c1cc(S(=O)(=O)O)ccc1O	CASP6 VEID inh 77 | CASP1 counter inactive
COc1ccc2nc3ccccc3nc2c1N	none
Cc1cc(C=O)c(C)n1-c1cc(C(=O)O)cc(C(=O)O)c1	CASP6 VEID inh 41, NSD2 inh 84 | CASP1 counter inactive | AlphaScreen art inactive
O=C(OCC(=O)N1CCCCC1)c1cc2ccccc2cc1O	none (no result: FN deposit inh, CASP6 VEID inh)
CO[C@H]1CN(C)C(=O)c2cc(NC(=O)C3CCCC3)ccc2OC[C@@H](C)N(CC2CC2)C[C@@H]1C	none (no result: GC-A act, NSD2 inh, CaV13 FRET inh, GC-B act)
COc1ccccc1/C=N/Nc1cc(N(C)C)nc(N(C)C)n1	NSD2 inh 100 | AlphaScreen art inactive
C[C@H](CO)N1C[C@H](C)[C@H](CN(C)C(=O)Nc2ccc(F)cc2)Oc2c(NS(=O)(=O)c3cn(C)cn3)cccc2C1=O	none (no result: GC-A act, NSD2 inh, CaV13 FRET inh, GC-B act)
CN(C)C(=O)c1ccc(-c2ccc3c(c2)[C@H]2[C@H](CCN2C(=O)c2ccc(F)cc2)[C@@H](CO)N3C)cc1	none (no result: GC-A act, NSD2 inh, CaV13 FRET inh, GC-B act)
Oc1cc2c(cc1O)[C@H]1c3ccc(O)c(O)c3OC[C@@]1(O)C2	CASP6 VEID inh 37, NSD2 inh 109 | CASP1 counter inactive | AlphaScreen art 4µM
CCS(=O)(=O)c1ccc(N=Nc2ccc(O)c3ncccc23)c(OC)c1	none (no result: CASP6 VEID inh)
O=C(COC(=O)c1ccc([N+](=O)[O-])s1)Nc1ccc(F)cc1	CASP6 VEID inh 98 (no result: NSD2 inh) | CASP1 counter inactive
CC(C)(C)c1ccc(NC(=O)COC(=O)c2ccc([N+](=O)[O-])s2)cc1	none (no result: FN deposit inh, CASP6 VEID inh) | CASP1 counter inactive
[O-][n+]1onc2c1CCc1c-2nn(-c2ccccc2Cl)[n+]1[O-]	CASP6 VEID inh 82 (no result: FN deposit inh) | CASP1 counter inactive
COCCN(C(=O)COC(=O)c1cc2c(s1)CCC2)c1c(N)n(Cc2ccccc2)c(=O)[nH]c1=O	CASP6 VEID inh 80, NSD2 inh 72 (no result: FN deposit inh) | CASP1 counter inactive
Cn1cnnc1SCC(=O)Nc1ncc([N+](=O)[O-])s1	CASP6 VEID inh 39 (no result: FN deposit inh) | CASP1 counter inactive
O=C(Nc1ccc(S(=O)(=O)Nc2cnc3ccccc3n2)cc1)c1ccc(Cl)c([N+](=O)[O-])c1	CASP6 VEID inh 62 | CASP1 counter inactive
COc1ccc([C@@H]2C=C(C(=O)N3CCCCC3)O[C@H](OCc3ccc(CO)cc3)C2)cc1	none (no result: GC-A act, FN deposit inh, NSD2 inh, CaV13 FRET inh, GC-B act)
CO[C@H]1CN(C)C(=O)c2ccc(NC(=O)C3CCC3)cc2OC[C@@H](C)N(Cc2nccs2)C[C@@H]1C	none (no result: GC-A act, NSD2 inh, CaV13 FRET inh, GC-B act)
O=c1cccccc1NCc1ccccc1	none
COc1ccc(C[C@H]2CCc3cnnn3COC[C@@H](C)NC2=O)cc1	none (no result: GC-A act, CASP6 VEID inh, NSD2 inh, CaV13 FRET inh, GC-B act)
O=C(O)c1cccc(-n2cccc2C=C2C(=O)c3ccccc3C2=O)c1	none (no result: CASP6 VEID inh)
CC[C@H](CO)Oc1cc(NCc2cccc(N)c2)c2ncn(C(C)C)c2c1	CASP6 VEID inh 46 (no result: NSD2 inh) | CASP1 counter inactive
CCCCN1C(=O)/C(=C2\SC(N3CCCCC3)=NC2=O)c2ccccc21	none (no result: CASP6 VEID inh)
CO[C@H]1CN(C)C(=O)c2cc(NC(C)=O)ccc2OC[C@@H](C)N(C(=O)CC2CC2)C[C@H]1C	CASP6 VEID inh 56 (no result: GC-A act, NSD2 inh, CaV13 FRET inh, GC-B act) | CASP1 counter inactive
COc1cc(NC(C)CCCN)c2ncccc2c1 (stereo unspecified)	CASP6 VEID inh 91 (no result: NSD2 inh) | CASP1 counter inactive
COc1ccc(/C=N/Nc2cc(N(C)C)nc(N(C)C)n2)cc1	none
O=C(Nc1ccc2nc3n(c(=O)c2c1)CCCCC3)c1c(F)ccc([N+](=O)[O-])c1F	CASP6 VEID inh 60 | CASP1 counter inactive
Cc1ccc(C)c(Sc2ccc(S(=O)(=O)Nc3ccc(C(=O)O)cc3)cc2)c1	none
O=C1C=C(Nc2ccccc2O)c2ccccc2C1=O	CASP6 VEID inh 41, NSD2 inh 94 (no result: GC-A act, FN deposit inh, GC-B act) | AlphaScreen art inactive
Cc1oc2c(c(=O)c1C)C(=O)CC(c1ccccc1)C2 (stereo unspecified)	none (no result: FN deposit inh, CASP6 VEID inh)
C/C(CC(=O)N1CCCC1)=N\NC(=O)c1cc2ccccc2cc1O	CASP6 VEID inh 39, NSD2 inh 70 | CASP1 counter inactive
Cc1ccc(S(=O)(=O)Nc2csc(C)c2C(=O)O)cc1	CASP6 VEID inh 61 | CASP1 counter inactive
O=c1cc2c(=O)oc3cc(O)c(O)oc3c2c(O)c1O	CASP6 VEID inh 95 (no result: NSD2 inh) | CASP1 counter inactive
C=CCNC1=C(Cl)C(=O)c2ccccc2C1=O	NSD2 inh 92 (no result: CASP6 VEID inh) | AlphaScreen art inactive
O=C(COC(=O)c1ccc([N+](=O)[O-])s1)Nc1cccc(S(=O)(=O)NC2=NCCCCC2)c1	CASP6 VEID inh 98 (no result: NSD2 inh) | CASP1 counter inactive
C[C@H](CO)N1C[C@H](C)[C@@H](CN(C)CC2CCCCC2)Oc2ccc(NC(=O)Nc3cccc4ccccc34)cc2CC1=O	none (no result: GC-A act, FN deposit inh, NSD2 inh, CaV13 FRET inh, GC-B act)
O=C(Nc1ccc(S(=O)(=O)Nc2nccs2)cc1)C1CC(=O)N(c2ccc(Cl)cc2)C1 (stereo unspecified)	none
O=C(OCc1nnc(-c2ccccc2)o1)c1ccc([N+](=O)[O-])s1	CASP6 VEID inh 99 | CASP1 counter inactive
CCOc1ccc(NC2=CC(=O)C(=O)c3ccccc32)cc1	none
Cc1noc(C)c1S(=O)(=O)Nc1ccc2c(c1)C(=O)N([C@H](C)CO)C[C@@H](C)[C@@H](CN(C)C(=O)NC1CCCCC1)O2	none (no result: GC-A act, NSD2 inh, CaV13 FRET inh, GC-B act)
CN(C)CCCNc1cc(O)c2ncccc2c1	CASP6 VEID inh 87 (no result: NSD2 inh) | CASP1 counter inactive
O=C1NC(=O)C(=Cc2ccccc2[N+](=O)[O-])S1	CASP6 VEID inh 67 | CASP1 counter inactive
CN(C)C(=O)c1ccc(-c2ccc([C@H]3[C@@H](CO)N4CCCCN(C(=O)C5CCCC5)C[C@@H]34)cc2)cc1	none (no result: GC-A act, FN deposit inh, NSD2 inh, CaV13 FRET inh, GC-B act)
